High-throughput results from PubChem BioAssay.
Sampled rows, rich in hits. Any-hit rate of the full collection: about 4.8%.
NALP1 inh – NALP1 inflammasome inhibitors in reconstituted yeast, colorimetric, S. cerevisiae, triplicate retest | S. cerevisiae NALP1/ASC/caspase-1 growth, X-gal OD620, 72 h | inhibition, % at 10 µM | actives 0.61% (n = 280,000) | AID 2071, 2009; in the data active = inhibition mostly above about 24%, no sharp cut-off; inactive = mostly below about 32%
ALR inh – inhibitors of human ALR sulfhydryl oxidase, primary screen, biochemical, H2O2 detection, HRP-luminol luminescence, single point. FAD-linked sulfhydryl oxidase ALR (Homo sapiens), P55789. purified ALR, DTT oxidation. inhibition, % (concentration not given with the values). actives 3.8% (n = 290,000). AID 485317, 2010;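 active = mean replicate inhibition above about 79%, with every replicate also reaching it, limit read from the data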
Target sequence (P55789 whole entry, looked up): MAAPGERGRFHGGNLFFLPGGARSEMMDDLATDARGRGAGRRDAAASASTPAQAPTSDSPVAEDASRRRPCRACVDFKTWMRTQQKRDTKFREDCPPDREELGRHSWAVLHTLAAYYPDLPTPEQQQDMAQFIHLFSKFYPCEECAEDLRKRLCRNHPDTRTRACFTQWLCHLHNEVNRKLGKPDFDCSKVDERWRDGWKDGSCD
UCH37 DUB inh – inhibitors of human UCH37 deubiquitinase, primary screen, biochemical, Ub-AMC cleavage, fluorescence | purified proteasome/UCH37 | inhibition, % (test concentration not listed) | actives 0.33% (n = 330,000) | AID 588478, 2011;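 active = mean inhibition over replicate wells above about 20%, limit read from the data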;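 note: 0% = compound-free wells with enzyme and 100% = wells lacking proteasome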
Target sequence (Q9Y5K5 whole entry, looked up): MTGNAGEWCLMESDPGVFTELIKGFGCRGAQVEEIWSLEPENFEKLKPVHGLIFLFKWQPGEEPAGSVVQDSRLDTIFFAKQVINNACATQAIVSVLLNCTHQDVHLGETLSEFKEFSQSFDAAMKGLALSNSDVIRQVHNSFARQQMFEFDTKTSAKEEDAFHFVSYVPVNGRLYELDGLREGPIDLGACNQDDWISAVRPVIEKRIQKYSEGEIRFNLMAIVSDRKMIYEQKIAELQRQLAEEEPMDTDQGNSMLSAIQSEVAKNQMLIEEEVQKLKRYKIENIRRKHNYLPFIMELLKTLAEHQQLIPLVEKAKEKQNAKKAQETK
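System: Proteasome-associated human UCH37 deubiquitinase; Input: 0.15 nM proteasome in added enzyme buffer; Also added: Ub-AMC substrate from 1 µM stock; Incubation: 30 min compound-proteasome preincubation then 25 min substrate reaction, room temperature; Detection: fluorescence, ex 355 nm, em 460 nm; Read-out: % inhibition of Ub-AMC cleavage fluorescence; Benchmarks: no-proteasome and no-compound wells.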
ATG4B inhibitor – ATG4B protease inhibitors, primary screen, biochemical, fluorescence, uHTS; Cysteine protease ATG4B (Homo sapiens), Q9Y4P1; ATG4B cleavage of LC3-PLA2, NBD-HPC fluorescence, 1 h; inhibition, % at 8.33 µM; actives 0.51% (n = 340,000); AID 504462, 2011; in the data active = inhibition above about 40%
NALP3 yeast inh – NALP3 inflammasome inhibitors in reconstituted yeast, primary screen, luminescence, uHTS; actives 0.39% (n = 330,000); Yeast reconstituted NLRP3/ASC/caspase-1, beta-gal luminescence, 24 h; inhibition, % at 10 µM;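 active = inhibition of 50% or more; inactive = inhibition below 50%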;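 note: plate controls were induced DMSO wells for no effect and uninduced yeast grown without galactose for full effect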
Calb FLC – C. albicans growth inhibition with fluconazole, primary screen, CaCi-2 strain, Alamar Blue fluorescence; growth inhibition, % (concentration not given with the values); C. albicans CaCi-2 + fluconazole, 48 h; actives 0.57% (n = 300,000);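 active = growth inhibition above about 58% in most replicates, limit read from the data, passing the limit was not always enough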;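 note: all wells also contain fluconazole at 8 µg/ml as a sub-toxic cotreatment; 0% = median of DMSO wells and 100% = median of geldanamycin control wells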
The depositor's hits bear a star; i = inactive; x = no result shown.

SMILES | NALP1 inh | ALR inh | UCH37 DUB inh | ATG4B inhibitor | NALP3 yeast inh | Calb FLC
CC(=O)c1ccc2c(c1)C1C(Cl)C(Sc3ccccc3[N+](=O)[O-])CC1C(C(=O)O)N2 (stereo not drawn) | 24 | 95* | 7 | 9 | x | x
CC1=C[C@@H](C)CC=C[C@H]2[C@@H]3O[C@]3(C)[C@@H](C)[C@H]3[C@H](Cc4c[nH]c5ccccc45)NC(=O)[C@]32C(=O)C=CC(=O)[C@@H]1O | x | x | 1 | x | x | x
CCOc1cc(CNCCc2c[nH]c3ccccc23)cc(Cl)c1OCC | 54* | -4 | 4 | 3 | 20 | -1
CC/C(=N\Nc1ccccc1)c1c(O)n(-c2ccccc2)c(=O)[nH]c1=O | 15 | 99* | 10 | -7 | 18 | 21
CC(=O)C1C2c3ccccc3OC1(C)N=c1sc(=Cc3cnn(C)c3)c(=O)n12 (stereo not drawn) | x | x | 2 | x | x | x
CC1CCCC=CC2CC(O)CC2C(O)C=CC(=O)O1 (stereo not drawn) | x | x | -1 | x | x | x
COc1ccccc1-n1c(O)c(/C=N/NC(=S)Nc2ccccc2)c(=O)[nH]c1=S | -4 | 92* | 7 | -3 | 8 | 0
CNCCc1ccc(O)c(O)c1 | x | 97* | 1 | -1 | 21 | x
Cc1cccc(N2C(=O)NC(=O)/C(=C/c3ccc(N4CCOCC4)cc3)C2=O)c1 | 6 | 97* | 1 | 8 | 4 | 13
COC(=O)C1=C(c2ccc(F)cc2F)C[C@@H]2CC[C@H]1N2C(=O)NCCNC(C)=O | x | -1 | 25* | 2 | -1 | x
CC(=O)OC1(Cc2ccccc2)CN2CCC1c1ccccc12 (stereo not drawn) | 3 | 4 | 1 | -11 | 9 | 0
COc1cccc(-n2c(/C=C/c3ccc(O)c(O)c3)nc3ccccc3c2=O)c1 | 3 | 91* | -24 | 5 | 31 | -43
COc1ccc2c3c([nH]c2c1)C(C)=NCC3 | 32 | 13 | -329 | 4 | 6 | x
CCCCC/C(=N/O)c1c(C)[nH]c2ccccc12 | 10 | 99* | x | -4 | 9 | -2
CC(=O)N1CCN(C(=O)COc2ccc(N(C)S(=O)(=O)c3cccs3)cc2)CC1 | 11 | -12 | -1 | -7 | 4 | 10
O=C(COC(=O)Cc1ccccc1)NC12CC3CC(CC(C3)C1)C2 | 24* | 7 | 0 | -13 | -6 | -31
CCCC(=O)NC(Oc1ccc(Cl)cc1Cl)C(Cl)(Cl)Cl (stereo not drawn) | 0 | 6 | 3 | -10 | 14 | -3
CCOC(=O)c1cc(C)n(CCc2cnc[nH]2)c1C | 17 | -29 | 6 | 3 | 6 | -9
CCN(CC)Cc1c[nH]c2ccccc12 | 15 | -18 | 1 | -5 | 23 | -6
COP(=O)(OC)C(C=O)=NNc1ccc([N+](=O)[O-])cc1 | x | x | 20* | x | x | x
COC(=O)C1=C(c2cc3ccccc3o2)C[C@@H]2CC[C@H]1N2C(=O)NCCO | x | x | 27* | -9 | 3 | 13
O=C(COC(=O)c1ccc(O)cc1)Nc1ccc(Cl)cc1C(=O)c1ccccc1 | 20 | 96* | 1 | -12 | 27 | 13
CCN1CCN(c2ccc(N)c(C)c2)CC1 | 16 | 96* | 2 | 6 | 2 | 10
c1ccc2nc(OCCN3CC3)ccc2c1 | 6 | 10 | x | -3 | 9 | 1
COC(=O)C1=C(c2ccccc2)C[C@@H]2CC[C@H]1N2C(=O)N1CCCC1 | x | 1 | 4 | 1 | 23 | -3
SMILES | NALP1 inh | ALR inh | UCH37 DUB inh | ATG4B inhibitor | NALP3 yeast inh | Calb FLC
O=c1[nH]c(=S)[nH]c(O)c1N=Nc1ccc(SC(F)F)cc1 | 17 | 98* | 9 | 4 | 15 | 33
Cc1cc(/C=C2/C(=O)NC(=O)N(Cc3ccco3)C2=O)c(C)n1-c1ccccc1 | 15 | 92* | 0 | -1 | 7 | 3
Cc1ccc(/C=C2\C(=O)NC(=S)N(c3ccccc3F)C2=O)s1 | 35 | 98* | 1 | -5 | x | x
CNC(=O)N(C)c1ccc(C(O)(C(=O)OC)C(F)(F)F)cc1 (stereo not drawn) | 42* | -5 | 7 | -6 | 1 | -4
Cc1nn(Cc2ccccc2)c(C)c1C(=O)OCC(=O)Nc1cccc(S(N)(=O)=O)c1 | -13 | 1 | 6 | -18 | 12 | 29
C#CC1(O)CCC2C3CCC4=CC(=NOCC(=O)NCC(=O)NC(C(=O)O)C(C)C)CC[C@]4(C)C3CC[C@@]21C (stereo partly drawn) | x | x | 1 | x | x | x
CC(Cc1ccccc1)NC(N)=O (stereo not drawn) | 15 | -42 | 2 | 11 | 6 | 1
CN(C)P(=O)(C(Cl)=C(N1CCCCC1)N1CCCCC1)N(C)C | 5 | 98* | 1 | -15 | 3 | 1
CC(Cc1ccccc1)NC(=O)Cc1ccc(N(C)C)cc1 (stereo not drawn) | 12 | 99* | 1 | -1 | 8 | -11
Cc1cc(Br)ccc1N1C(=O)CC(=O)NC1=O | -13 | 85* | 0 | -1 | 2 | -1
CN(C)c1ccc(/C=C2/C(=O)NC(=O)N(Cc3ccco3)C2=O)cc1 | 8 | 19 | 2 | 1 | 11 | 10
C[C@]12CCC3C(CC[C@H]4C[C@@H](O)CC[C@]34C)C1C[C@@H](O)C2=O (stereo partly drawn) | x | 1 | x | -17 | 47 | x
COC(=O)C1=C(c2cccc(C#N)c2)C[C@@H]2CC[C@H]1N2C(=O)N1CCC(O)CC1 | x | 6 | 6 | 4 | 20 | x
Oc1cccc(C=NNP(=S)(c2ccccc2)c2ccccc2)c1 | x | x | 1 | x | x | x
CN1CCC(OC(=O)C2c3ccccc3Oc3ccccc32)CC1 | 6 | x | 0 | -18 | 22 | -7
Brc1ccc2c(c1)C(OC1CN3CCC1CC3)c1ccccc1CS2 (stereo not drawn) | 57* | 2 | 10 | 9 | 7 | 17
CN(C)c1ccc(NC(=O)CN2C(=O)CN=C(c3ccccc3)c3ccccc32)cc1 | 16 | 99* | -1 | -7 | 16 | -8
COC(=O)Nc1ccc(N=C(N)N[N+](=O)[O-])cc1 | 12 | -6 | 3 | 11 | 1 | -15
O=C(CSC1c2ccccc2-c2ccccc21)NN=Cc1ccccc1C(=O)O | x | x | 2 | x | x | x
O=C(c1cc2c(s1)-c1ccccc1OC2)N1CCC2(CC1)OCCO2 | 46 | x | i | 4 | 13 | 100*
CC1CC(OP(O)(=S)c2ccc(N(C)C)cc2NC(=O)c2cccs2)CC(C)(C)C1 (stereo not drawn) | -7 | 99* | 6 | -24 | 21 | 70
O=[N+]([O-])c1c(Cl)c(Cl)c(Cl)c(Cl)c1Cl | x | x | x | 6 | x | x
COP(=O)(OC)C1(Nc2ccc(C)cc2)CCCCC1 | 22 | 99* | -1 | 5 | 3 | -3
CCn1c(C(=O)N2CCC(C(=O)N3CCC4(CC3)OCCO4)CC2)cc2sccc21 | -4 | 1 | 8 | 4 | 27 | x
